According to ChEMBL document CHEMBL1811814, “Synthesis and evaluation of indole, pyrazole, chromone and pyrimidine based conjugates for tumor growth inhibitory activities--development of highly efficacious cytotoxic agents” (Eur J Med Chem, 2010):

Legend:
Format in all cases: functional
Parameters in all cases: scale not given: the % may be the effect or the level left
HOP-62 = test: Growth inhibition of human HOP62 cells assessed tumor cell growth at 10^-5 M
How it was run: (§1)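 NCI 60-human-tumor-cell-line panel screen. Each compound was tested at a single concentration of 10^-5 M, and percent growth of tumor cells was recorded for each cell line. Growth inhibition was expressed from these percent-growth values.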

K562 = test: Growth inhibition of human K562 cells assessed tumor cell growth at 10^-5 M; how it was run: as §1
HCC 2998 = test: Growth inhibition of human HCC2998 cells assessed tumor cell growth at 10^-5 M; how it was run: as §1
HT-29 = test: Growth inhibition of human HT-29 cells assessed tumor cell growth at 10^-5 M; how it was run: as §1
KM12 = test: Growth inhibition of human KM12 cells assessed tumor cell growth at 10^-5 M; how it was run: as §1
OVCAR-3 = test: Growth inhibition of human OVCAR3 cells assessed tumor cell growth at 10^-5 M; how it was run: as §1
NCI/ADR-RES = test: Growth inhibition of human NCI/ADR-RES cells assessed tumor cell growth at 10^-5 M; how it was run: as §1
UACC-257 = test: Growth inhibition of human UACC257 cells assessed tumor cell growth at 10^-5 M
How it was run: (§2)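 Single-dose screen at 10^-5 M across the 60 human tumor cell line panel, run to NCI standards. The value is the percent growth of each cell line in the presence of compound. Compounds active at this dose moved on to five-concentration testing (10^-4 to 10^-8 M).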

NCI-H226 = test: Growth inhibition of human NCI-H226 cells assessed tumor cell growth at 10^-5 M; how it was run: as §1
M14 = test: Growth inhibition of human M14 cells assessed tumor cell growth at 10^-5 M; how it was run: as §1
MDA-MB-435 = test: Growth inhibition of human MDA-MB-435 cells assessed tumor cell growth at 10^-5 M; how it was run: as §1
BT-549 = test: Growth inhibition of human BT549 cells assessed tumor cell growth at 10^-5 M; how it was run: as §1
MDA-MB-231 = test: Growth inhibition of human MDA-MB-231 cells assessed tumor cell growth at 10^-5 M; how it was run: as §1
SW-620 = test: Growth inhibition of human SW620 cells assessed tumor cell growth at 10^-5 M; how it was run: as §2
SR = test: Growth inhibition of human SR cells assessed tumor cell growth at 10^-5 M; how it was run: as §2
SF-268 = test: Growth inhibition of human SF268 cells assessed tumor cell growth at 10^-5 M; how it was run: as §1
ACHN = test: Growth inhibition of human ACHN cells assessed tumor cell growth at 10^-5 M; how it was run: as §1
SNB-75 = test: Growth inhibition of human SNB75 cells assessed tumor cell growth at 10^-5 M; how it was run: as §2
SK-MEL-2 = test: Growth inhibition of human SK-MEL-2 cells assessed tumor cell growth at 10^-5 M; how it was run: as §1
OVCAR-8 = test: Growth inhibition of human OVCAR8 cells assessed tumor cell growth at 10^-5 M; how it was run: as §1
[1] = Growth inhibition of human […] cells assessed tumor cell growth at 10^-5 M; how it was run: as §1
HCT-15 = test: Growth inhibition of human HCT15 cells assessed tumor cell growth at 10^-5 M; how it was run: as §1
OVCAR-4 = test: Growth inhibition of human OVCAR4 cells assessed tumor cell growth at 10^-5 M; how it was run: as §1
PC-3 = test: Growth inhibition of human PC3 cells assessed tumor cell growth at 10^-5 M; how it was run: as §1
DU-145 = test: Growth inhibition of human DU145 cells assessed tumor cell growth at 10^-5 M; how it was run: as §1
MOLT-4 = test: Growth inhibition of human MOLT4 cells assessed tumor cell growth at 10^-5 M; how it was run: as §1
786-0 = test: Growth inhibition of human 786-0 cells assessed tumor cell growth at 10^-5 M; how it was run: as §1
EKVX = test: Growth inhibition of human EKVX cells assessed tumor cell growth at 10^-5 M; how it was run: as §1
UO-31 = test: Growth inhibition of human UO31 cells assessed tumor cell growth at 10^-5 M; how it was run: as §2
HL-60(TB) = test: Growth inhibition of human HL-60(TB) cells assessed tumor cell growth at 10^-5 M
How it was run: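 HL-60(TB), part of the 60-line panel, tested at a single concentration of 10^-5 M. The read-out is percent tumor cell growth relative to untreated growth.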

Malme-3M = test: Growth inhibition of human MALME-3M cells assessed tumor cell growth at 10^-5 M; how it was run: as §1
CCRF-CEM = test: Growth inhibition of human CCRF-CEM cells assessed tumor cell growth at 10^-5 M; how it was run: as §1
NCI-H23 = test: Growth inhibition of human NCI-H23 cells assessed tumor cell growth at 10^-5 M; how it was run: as §1
A549 = test: Growth inhibition of human A549 cells assessed tumor cell growth at 10^-5 M; how it was run: as §1
HOP-92 = test: Growth inhibition of human HOP92 cells assessed tumor cell growth at 10^-5 M; how it was run: as §1
A498 = test: Growth inhibition of human A498 cells assessed tumor cell growth at 10^-5 M; how it was run: as §1
U-251 = test: Growth inhibition of human U251 cells assessed tumor cell growth at 10^-5 M; how it was run: as §2
NCI-H322M = test: Growth inhibition of human NCI-H322M cells assessed tumor cell growth at 10^-5 M; how it was run: as §1
UACC-62 = test: Growth inhibition of human UACC62 cells assessed tumor cell growth at 10^-5 M; how it was run: as §2
RXF 393 = test: Growth inhibition of human RXF393 cells assessed tumor cell growth at 10^-5 M; how it was run: as §1
HCT-116 = test: Growth inhibition of human HCT116 cells assessed tumor cell growth at 10^-5 M; how it was run: as §1
[2] = Growth inhibition of human Hs 578T cells assessed tumor cell growth at 10^-5 M; how it was run: as §1
CAKI-1 = test: Growth inhibition of human Caki1 cells assessed tumor cell growth at 10^-5 M; how it was run: as §1
MDA-MB-468 = test: Growth inhibition of human MDA-MB-468 cells assessed tumor cell growth at 10^-5 M; how it was run: as §1
SN12C = test: Growth inhibition of human SN12C cells assessed tumor cell growth at 10^-5 M; how it was run: as §1
OVCAR-5 = test: Growth inhibition of human OVCAR5 cells assessed tumor cell growth at 10^-5 M; how it was run: as §1
LOX IMVI = test: Growth inhibition of human LOXIMVI cells assessed tumor cell growth at 10^-5 M; how it was run: as §1
IGROV-1 = test: Growth inhibition of human IGROV1 cells assessed tumor cell growth at 10^-5 M; how it was run: as §1
SK-MEL-28 = test: Growth inhibition of human SK-MEL-28 cells assessed tumor cell growth at 10^-5 M; how it was run: as §1

## CN1C(=O)C(=Cc2coc3ccccc3c2=O)C(=O)N(C)C1=O
HOP-62
  Activity: 84.39%
K562
  Activity: 105.28%
HCC 2998
  Activity: 99.12%
HT-29
  Activity: 112.32%
KM12
  Activity: 109.04%
OVCAR-3
  Activity: 103.79%
NCI/ADR-RES
  Activity: 85.24%
UACC-257
  Activity: 94.47%
NCI-H226
  Activity: 87.83%
M14
  Activity: 90.53%
MDA-MB-435
  Activity: 104.58%
BT-549
  Activity: 87.93%
MDA-MB-231
  Activity: 96.45%
SW-620
  Activity: 102.73%
SR
  Activity: 72.89%
SF-268
  Activity: 98.13%
ACHN
  Activity: 93.31%
SNB-75
  Activity: 85.44%
SK-MEL-2
  Activity: 95.42%
OVCAR-8
  Activity: 86.75%
[1]
  Activity: 62.63%
HCT-15
  Activity: 82.74%
OVCAR-4
  Activity: 97.92%
PC-3
  Activity: 94.7%
DU-145
  Activity: 106.58%
MOLT-4
  Activity: 81.25%
786-0
  Activity: 95.26%
EKVX
  Activity: 98.76%
UO-31
  Activity: 67.73%
HL-60(TB)
  Activity: 92.68%
Malme-3M
  Activity: 137.21%
CCRF-CEM
  Activity: 97.29%
NCI-H23
  Activity: 84.27%
A549
  Activity: 104.96%
HOP-92
  Activity: 87.53%
A498
  Activity: 120.85%
U-251
  Activity: 93.36%
NCI-H322M
  Activity: 115.86%
UACC-62
  Activity: 87.77%
RXF 393
  Activity: 91.99%
HCT-116
  Activity: 85.46%
[2]
  Activity: 96.44%
CAKI-1
  Activity: 105.77%
MDA-MB-468
  Activity: 104.25%
SN12C
  Activity: 88.79%
OVCAR-5
  Activity: 92.09%
LOX IMVI
  Activity: 89.46%
IGROV-1
  Activity: 95.15%
SK-MEL-28
  Activity: 108.31%
